# Results pooled from the literature.
# Target: Serine/threonine-protein kinase 4 (STK4, Homo sapiens, UniProt Q13043)
# Residues used in one study (Q13043 1-487): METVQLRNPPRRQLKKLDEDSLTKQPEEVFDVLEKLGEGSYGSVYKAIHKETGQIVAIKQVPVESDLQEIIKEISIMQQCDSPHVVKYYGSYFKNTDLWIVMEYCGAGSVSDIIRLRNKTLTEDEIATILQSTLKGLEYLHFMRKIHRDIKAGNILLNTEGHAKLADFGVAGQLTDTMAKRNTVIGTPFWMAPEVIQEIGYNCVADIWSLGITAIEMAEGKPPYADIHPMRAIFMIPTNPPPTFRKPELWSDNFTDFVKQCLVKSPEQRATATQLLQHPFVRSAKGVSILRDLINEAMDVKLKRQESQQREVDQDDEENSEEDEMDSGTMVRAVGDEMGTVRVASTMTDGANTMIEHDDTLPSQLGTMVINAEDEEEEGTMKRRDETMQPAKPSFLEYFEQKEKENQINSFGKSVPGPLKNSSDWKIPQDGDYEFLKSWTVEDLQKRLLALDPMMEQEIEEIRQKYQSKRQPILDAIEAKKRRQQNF
Structure (SMILES),read-out,action,technique,concentration,quantity,result
Nc1ncnc2occ(-c3ccc(NC(=O)Nc4cc(C(F)(F)F)ccc4F)cc3)c12,cell-free assay,inhibitor,,20 µM,remaining signal,2.1%
Cc1ccc(Nc2nccc(N(C)c3ccc4c(C)n(C)nc4c3)n2)cc1S(N)(=O)=O,enzyme activity,inhibitor,,10 µM,inhibition,3%
C[C@@H]1CCN(C(=O)CC#N)C[C@@H]1N(C)c1ncnc2[nH]ccc12,cell-free assay,inhibitor,,0.5 µM,remaining signal,95.5%
Cc1nc(C2CCN(C(=O)c3ccc(OC(F)(F)F)cc3N)CC2)c2ncc(N3CCN(C)CC3)cc2n1,cell-free assay,,competition with immobilised ligand,1 µM,remaining binding,85%
CC1(C)NC(=O)c2[nH]c3c(Cl)c(Cl)ccc3c2C1C#N (centres unmarked),thermal stability,,DSF,10 µM,ΔTm,-0.6 °C
COc1cc(Cl)c(C(=O)N[C@@H](CN[C@H]2CC[C@@H](N)CC2)Cc2ccc(C#N)cc2)cc1-c1ccc(CN[C@H](C)c2ccc(C)cc2)o1,enzyme activity,inhibitor,,1 µM,remaining activity,102%
CCCS(=O)(=O)Nc1ccc(F)c(C(=O)c2c[nH]c3ncc(-c4ccc(Cl)cc4)cc23)c1F,enzyme activity,inhibitor,,1 µM,inhibition,< 20%
CN1CC(Oc2cnc(C#N)cc2-c2ccn3nc(NC(=O)C4CC4)cc3c2)C1,enzyme activity,inhibitor,,1 µM,inhibition,-5%
CC(C)(C)c1nc(-c2cccc(NS(=O)(=O)c3c(F)cccc3F)c2F)c(-c2ccnc(N)n2)s1,enzyme activity,inhibitor,radiometric,1 µM,remaining activity,105%
Cc1cc(NC(=O)c2cccc3cc(-c4cccc5[nH]nc(N)c45)ccc23)ccc1F,enzyme activity,inhibitor,,0.1 µM,activity vs control,104%
Cc1c(NC(=O)c2cc(C(N)=O)nc3cc(F)ccc23)c(C(F)(F)F)nn1Cc1ccc(C(C)(C)C)cc1,cell-free assay,,competition with immobilised ligand,1 µM,remaining binding,95%
Cn1c2c(c3ccc(Cl)c(Cl)c31)C(C#N)C(C)(C)NC2=O (centres unmarked),thermal stability,,DSF,10 µM,ΔTm,-0.4 °C
CCN(CC)CCNC(=O)c1c(C)[nH]c(/C=C2\C(=O)Nc3ccc(F)cc32)c1C,cell-free assay,,,0.5 µM,remaining signal,10.7%
O=C(Nc1ccc(Oc2ccc(F)cc2)cc1)N1CCc2ncccc2[C@H]1c1ccc(F)cc1,cell-free assay,,competition with immobilised ligand,1 µM,remaining binding,99%
Cc1sc(C(=O)NC2COC2)cc1-n1cc(NC(=O)Nc2c(F)cccc2Cl)cn1,enzyme activity,inhibitor,,10 µM,remaining activity,107%
COc1cccc2c(NCc3ccccc3)nc(-n3c(N)nc4ccccc43)nc12,target engagement in cells,inhibitor,chemoproteomics,20 mM,inhibition,6.2%
CNC(=O)Nc1ccc2c(c1)CC[C@@]21OC(=O)N(CC(=O)N(Cc2ccc(F)cc2)[C@@H](C)C(F)(F)F)C1=O,cell-free assay,,competition with immobilised ligand,1 µM,remaining binding,100%
Cc1ccc(NC(=O)c2ccc(C)c(C(F)(F)F)c2)cc1C#Cc1nn(C2CCC(O)CC2)c2ncnc(N)c12 (centres unmarked),cell-free assay,,,10 µM,remaining signal,109%
CN(C)C(=O)Cn1cc(-c2nc(C3(c4ccc(-c5cnc(N)nc5)cc4)CC3)no2)cn1,cell-free assay,,competition with immobilised ligand,1 µM,remaining binding,90%
Cn1c2c(c3ccc(Cl)c(Cl)c31)C(C#N)C1(CCOCC1)NC2=O (centres unmarked),thermal stability,,DSF,10 µM,ΔTm,-0.4 °C
